Experimental data of several laboratories.
Compare with care: the assays were run in different laboratories.
ADRA2A: Alpha-2A adrenergic receptor (ADRA2A, Homo sapiens, UniProt P08913)
OPRD1: Delta-type opioid receptor (OPRD1, Homo sapiens, UniProt P41143)
gag-pol reverse transcriptase: Gag-Pol polyprotein, reverse transcriptase (gag-pol, Human immunodeficiency virus 1, UniProt P03366)
OGT: UDP-N-acetylglucosamine--peptide N-acetylglucosaminyltransferase 110 kDa subunit (OGT, Homo sapiens, UniProt O15294)

Structure (SMILES) | target | test | test system | setting | IC50 [µM]
Nc1c(S(=O)(=O)O)cc(Nc2ccc(Nc3nc(Cl)nc(Nc4cccc(S(=O)(=O)O)c4)n3)c(S(=O)(=O)O)c2)c2c1C(=O)c1ccccc1C2=O | P2X purinoceptor 2 (P2RX2, Homo sapiens, UniProt Q9UBL9) | calcium signal, antagonist |  |  | 1.89
CCN(CC)C(=O)C1CN2CCc3cc(OC)c(OC)cc3C2CC1OC(C)=O (centres unmarked) | ADRA2A | ligand displacement, radioligand |  |  | 0.825
CNC[C@H](Cc1ccc(O)cc1)N1CCN(CCc2cccc(C)c2)[C@@H](C(C)C)C1 | OPRD1 | cell-free assay |  |  | > 10
CCOC(=O)c1cncn1C(C)c1ccc(C2(C(F)(F)F)N=N2)cc1 (centres unmarked) | 5-hydroxytryptamine receptor 3A (HTR3A, Homo sapiens, UniProt P46098) | ion current, two-electrode voltage clamp |  | oocytes | 9
Cc1cc(/C=C/C#N)cc(C)c1Nc1ccnc(Nc2ccc(C#N)cc2)n1 | gag-pol reverse transcriptase | enzyme activity, inhibitor |  |  | 0.0214
CN1CCC(=C2c3ccccc3CCc3sccc32)CC1 | ADRA2A | ligand displacement, radioligand |  |  | 0.577
CC(C)CCN1CCN([C@@H](CNCc2ccccc2)C(C)C)C[C@H]1C(C)C | OPRD1 | cell-free assay |  |  | > 10
CC(C)Cc1ccc([C@H](C)C(=O)O)cc1 | Histone acetyltransferase p300 (EP300, Homo sapiens, UniProt Q09472) | enzyme activity, inhibitor, mobility shift |  |  | ~6000
O=c1c(O)c(-c2ccc(O[C@@H]3O[C@H](CO)[C@@H](O)[C@H](O)[C@H]3O)c(O)c2)oc2cc(O)cc(O)c12 | Carbonic anhydrase 2 (CA2, Homo sapiens, UniProt P00918) | enzyme activity, inhibitor, absorbance |  |  | 0.0194
CCC[C@H](CNC)NC[C@@H](CCC)NCC1CCC(C)CC1 (some centres unmarked) | OPRD1 | cell-free assay |  |  | > 10
Cc1cc(C)nc(Nc2ncc(C(=O)NCCc3c(C)[nH]c4ccccc34)cn2)c1 | Cytochrome P450 2C19 (CYP2C19, Homo sapiens, UniProt P33261) | enzyme activity, inhibitor | human, liver microsomes |  | 11
CCC[C@H](CN[C@H](CNC)Cc1ccc(O)cc1)NCCC1CCCC1 | OPRD1 | cell-free assay |  |  | > 10
CC[C@H](C)[C@H](NC(=O)[C@H](CO)NC(=O)[C@H](Cc1ccc(O)cc1)NC(=O)[C@H](CCCCN)NC(=O)[C@@H]1CCCN1C(=O)[C@H](CCSC)NC(=O)[C@H](Cc1ccccc1)NC(=O)[C@H](CCSC)NC(=O)[C@@H](NC(=O)[C@@H]1CCCN1C(=O)[C@H](Cc1ccccc1)NC(=O)[C@H](CC(=O)O)NC(=O)CNC(=O)[C@H](CCCCN)NC(=O)[C@@H](N)CCCCN)C(C)C)C(=O)N[C@H](C(=O)N[C@@H](Cc1ccccc1)C(=O)O)[C@@H](C)CC | OGT | enzyme activity, inhibitor, fluorescence |  |  | 5.3
CNC[C@@H](Cc1ccc(O)cc1)N1CCN(CCC2CC3CCC2C3)CC1 (some centres unmarked) | OPRD1 | cell-free assay |  |  | > 10
Cc1cn([C@H]2CC[C@@H](OC(C(=O)O)C(=O)O)C2)c(=O)[nH]c1=O | gag-pol reverse transcriptase | enzyme activity, inhibitor, radiometric |  |  | > 640
CC[C@H](C)[C@H](NC(=O)[C@H](CO)NC(=O)[C@H](Cc1ccc(O)cc1)NC(=O)[C@H](CCCCN)NC(=O)[C@@H]1CCCN1C(=O)[C@H](CCSC)NC(=O)[C@H](Cc1ccccc1)NC(=O)[C@H](CCSC)NC(=O)[C@@H](NC(=O)[C@@H]1CCCN1C(=O)[C@H](Cc1ccccc1)NC(=O)[C@H](CC(=O)O)NC(=O)CN)C(C)C)C(=O)N[C@H](C(=O)N[C@@H](Cc1ccccc1)C(=O)N[C@@H](CCCCN)C(=O)N[C@@H](CCCCN)C(=O)O)[C@@H](C)CC | OGT | enzyme activity, inhibitor, fluorescence |  |  | 16
Cc1c(O)c(O)cc2c1CC=C1[C@@]2(C)CC[C@@]2(C)[C@@H]3C[C@](C)(C(=O)O)CC[C@]3(C)CC[C@]12C | Androgen receptor (AR, Homo sapiens, UniProt P10275) | ligand displacement in cells, radioligand |  |  | 0.057
CC(CCc1ccccc1)NC(C)C(O)c1ccc(O)cc1 (centres unmarked) | ADRA2A | calcium signal, antagonist |  |  | 18.6
CCC[C@H](CN[C@H](CNC)Cc1ccc(O)cc1)NCC1CCC(C)CC1 (some centres unmarked) | OPRD1 | cell-free assay |  |  | > 10
CCCCCCCCC[C@@H]1CC(=O)NCC(=O)N[C@H](Cc2ccc(O)cc2)C(=O)NCC(=O)N[C@@H](Cc2ccccc2)C(=O)O1 | OPRD1 | ligand displacement, radioligand |  |  | 38
